Results reported in ChEMBL document CHEMBL3576830, “Exploiting the Polypharmacology of ß-Carbolines to Disrupt O. volvulus Molting” (ACS Med Chem Lett, 2015).
Active and inactive are the calls of the source. No cut-off for these calls is given here.

Assays:
[1] = target: T1, Chitinase (Onchocerca volvulus, UniProt Q25615); test: Inhibition of L3 larval stage of Onchocerca volvulus chitinase using 4-methylumbelliferyl-N-N'-N''-beta-chitotrioside as substrate assessed as release of 4-methylumbelliferone measured for 10 mins by fluorescence assay
T1 sequence (Q25615 whole entry): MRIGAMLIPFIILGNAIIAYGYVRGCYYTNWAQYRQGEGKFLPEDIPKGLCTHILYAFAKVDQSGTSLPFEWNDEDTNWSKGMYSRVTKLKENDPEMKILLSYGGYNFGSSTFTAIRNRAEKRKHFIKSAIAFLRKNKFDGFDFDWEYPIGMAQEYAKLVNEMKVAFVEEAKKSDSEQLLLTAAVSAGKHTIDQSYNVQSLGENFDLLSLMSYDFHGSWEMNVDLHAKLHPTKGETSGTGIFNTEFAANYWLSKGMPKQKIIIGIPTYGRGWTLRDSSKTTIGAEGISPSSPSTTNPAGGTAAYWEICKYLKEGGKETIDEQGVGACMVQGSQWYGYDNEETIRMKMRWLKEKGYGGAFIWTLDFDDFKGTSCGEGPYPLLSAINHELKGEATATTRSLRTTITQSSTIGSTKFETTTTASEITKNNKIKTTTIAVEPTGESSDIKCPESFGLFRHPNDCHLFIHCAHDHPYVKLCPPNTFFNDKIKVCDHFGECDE

[2] = system: Onchocerca volvulus; test: Antionchocerciasis activity against L3 larval stage of Onchocerca volvulus assessed as inhibition of parasite molting at 10 uM treated for 24 hrs prior to complete medium and PBMC addition measured after 6 days by inverted microscopic analysis; assay type: functional
Procedure, shortened: (§1)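 O. volvulus L3 larvae in wells, 2−3 wells per condition with on average 5−10 larvae each, exposed to inhibitor. Molting counted and expressed as percent molting.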

[3] = system: Entamoeba histolytica; test: Inhibition of Entamoeba histolytica chitinase using 4-methylumbelliferyl-N-N'-N''-beta-chitotrioside as substrate assessed as release of 4-methylumbelliferone at 10 uM measured for 10 mins by fluorescence assay
[4] = target: T2, Endochitinase (Brugia malayi) (UniProt P29030); test: Inhibition of Brugia malayi chitinase using 4-methylumbelliferyl-N-N'-N''-beta-chitotrioside as substrate assessed as release of 4-methylumbelliferone at 10 uM measured for 10 mins by fluorescence assay
T2 sequence (whole entry): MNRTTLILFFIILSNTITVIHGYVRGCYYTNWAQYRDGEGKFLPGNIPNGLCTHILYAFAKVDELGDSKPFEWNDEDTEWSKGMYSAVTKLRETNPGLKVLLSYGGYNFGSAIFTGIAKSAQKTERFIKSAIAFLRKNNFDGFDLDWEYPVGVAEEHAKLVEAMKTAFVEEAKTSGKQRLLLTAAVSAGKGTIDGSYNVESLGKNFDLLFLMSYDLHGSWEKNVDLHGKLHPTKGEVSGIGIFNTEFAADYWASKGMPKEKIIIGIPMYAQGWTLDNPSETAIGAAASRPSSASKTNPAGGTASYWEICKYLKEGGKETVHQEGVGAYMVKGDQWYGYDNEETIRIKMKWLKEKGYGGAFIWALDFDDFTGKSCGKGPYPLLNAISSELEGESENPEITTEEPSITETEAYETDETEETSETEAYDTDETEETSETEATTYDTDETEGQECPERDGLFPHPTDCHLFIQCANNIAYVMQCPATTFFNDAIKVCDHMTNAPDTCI

[5] = system: HEK-293T; test: Mitochondrial uncoupling activity in HEK293T/17 cells at 50 uM after 30 mins by TMRE staining-based fluorescence assay; assay type: functional, cell-based; settings: Homo sapiens
Procedure, shortened: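 HEK 293T/17 cells incubated with 50 μM compound, then stained with TMRE to detect mitochondrial membrane depolarization, read in a microplate fluorescence assay. Reported as mean fluorescence intensity ± SD (n = 3). Unstained cells served as negative control and 0.5% DMSO as positive control. CCCP served as reference protonophore.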

[6] = target: T3, Chitinase (Onchocerca volvulus) (UniProt Q25615); test: Inhibition of L3 larval stage of Onchocerca volvulus chitinase using 4-methylumbelliferyl-N-N'-N''-beta-chitotrioside as substrate assessed as release of 4-methylumbelliferone at 5 uM measured for 10 mins by fluorescence assay
T3 sequence (whole entry): T1 sequence (Q25615 whole entry)
Procedure, shortened: (§2)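 OvCHT1 activity read by fluorescence, inhibitors tested at 10 and 5 μM.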

[7] = target: T3, Chitinase (Onchocerca volvulus); test: Inhibition of L3 larval stage of Onchocerca volvulus chitinase using 4-methylumbelliferyl-N-N'-N''-beta-chitotrioside as substrate assessed as release of 4-methylumbelliferone at 10 uM measured for 10 mins by fluorescence assay; assay type: tissue-based; procedure, shortened: as §2
[8] = system: HEK-293T; test: Cytotoxicity against HEK293T/17 cells at 5 uM after 0.5 to 24 hrs by MTS assay; assay type: cell-based; settings: human
[9] = system: Onchocerca volvulus; test: Antionchocerciasis activity against L3 larval stage of Onchocerca volvulus assessed as inhibition of parasite molting at 1 uM treated for 24 hrs prior to complete medium and PBMC addition measured after 6 days by inverted microscopic analysis; assay type: functional; procedure, shortened: as §1
[10] = system: Caenorhabditis elegans; test: Drug uptake in late stage L4 Caenorhabditis elegans at 10 uM after 6 hrs by LC-MS analysis; assay type: ADME, organism-based; settings: in vivo
Procedure, shortened: (§3)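 Late-stage L4 C. elegans incubated 6 h with 10 μM inhibitor (equivalent to 2 nmol/mg worm). Worm homogenates quantified by LC−MS and also searched for metabolites (7-O-dealkylation, aromatic ring and N²-oxidation products). Uptake expressed as nmol/mg worm, mean ± SD, n = 3.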

[11] = target: T1, Chitinase; test: Competitive inhibition of L3 larval stage of Onchocerca volvulus chitinase using 4-methylumbelliferyl-N-N'-N''-beta-chitotrioside as substrate assessed as release of 4-methylumbelliferone measured for 10 mins by Dixon plot analysis
[12] = system: Caenorhabditis elegans; test: Drug level in late stage L4 Caenorhabditis elegans treated with 2-(Cyclopropylmethyl)-7-methoxy-1-methyl-9H-pyrido[3,4-b]indol-2-ium bromide at 10 uM after 6 hrs by LC-MS analysis; assay type: ADME, organism-based; settings: in vivo
Procedure, shortened: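 Late-stage L4 C. elegans were exposed to 10 μM compound (equivalent to 2 nmol/mg worm) for 6 h. Worm homogenates were quantified by LC–MS and expressed as nmol/mg worm, mean ± SD, n = 3.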

[13] = system: Onchocerca volvulus; test: Antionchocerciasis activity against L3 larval stage of Onchocerca volvulus assessed as prevention of L3 cuticle shedding at 100 uM treated for 24 hrs prior to complete medium and PBMC addition measured after 6 days by inverted microscopic analysis; assay type: functional, organism-based
Procedure, shortened: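 O. volvulus L3 larvae in 2–3 wells, on average 5–10 larvae per well; read-out is percent molting across the wells.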

[14] = system: Caenorhabditis elegans; test: Drug metabolism in late stage L4 Caenorhabditis elegans assessed as formation of 7-O-dealkylated, aromatic ring, and N2-oxidized metabolite at 10 uM after 6 hrs by LC-MS analysis; assay type: ADME, organism-based; settings: in vivo; procedure, shortened: as §3
[15] = system: Caenorhabditis elegans; test: Drug metabolism in late stage L4 Caenorhabditis elegans assessed as formation of 7-methoxy-1-methyl-9H-pyrido[3,4-b]indole at 10 uM after 6 hrs by LC-MS analysis; assay type: ADME, organism-based; settings: in vivo; procedure, shortened: as §3

Cc1[nH]ccc2c1[nH]c1cc(=O)ccc12 [HARMOL]
IC50 [1]: 7.08 µM
inhibition at 10 µM [2]: 61%
inhibition [3]: inactive
inhibition [4]: inactive
Activity [5]: Active

Cc1nccc2c3ccccc3n(CC3CC3)c12
inhibition [6]: inactive

O=S(=O)(Nc1ccccc1)c1ccc2[nH]c3cnccc3c2c1
inhibition [7]: inactive

Cc1c2[nH]c3ccccc3c2cc[n+]1Cc1ccc(C(F)(F)F)cc1
inhibition [7]: inactive

Cc1c2[nH]c3ccccc3c2cc[n+]1Cc1ccccc1
inhibition [7]: inactive

COc1ccc2c(c1)[nH]c1c(C)[n+](Cc3ccc(Cl)cc3)ccc12.[Br-]
IC50 [1]: 3.49 µM
Activity [8]: Non-toxic
inhibition [2]: Active
Activity [5]: Active
inhibition at 1 µM [9]: 45%
Drug uptake [10]: 0.22 nmol/mg

Cc1ccc(NS(=O)(=O)c2ccc3[nH]c4cnccc4c3c2)cc1
inhibition [7]: inactive

COc1ccc2c(c1)[nH]c1c(C)nccc12 [HARMINE]
Ki [11]: 3.78 µM
IC50 [1]: 7.06 µM
inhibition at 10 µM [2]: 57%
inhibition [3]: inactive
inhibition [4]: inactive
Activity [5]: Active
Drug uptake [12]: 0.052 nmol/mg

Cc1nccc2c1[nH]c1ccccc12 [HARMAN]
IC50 [1]: 7.33 µM
inhibition [2]: inactive
Activity [5]: inactive
Activity [13]: Active

Cc1nccc2c1[nH]c1cc(OCc3ccc(Cl)cc3)ccc12
inhibition [7]: inactive

Cc1nccc2c1[nH]c1cc(OCC3CC3)ccc12
inhibition [7]: inactive

COc1ccc2c(c1)[nH]c1c(C)[n+](CC3CC3)ccc12.[Br-]
IC50 [1]: 3.57 µM
Activity [8]: Non-toxic
inhibition [2]: Active
inhibition [3]: inactive
Drug metabolism [14]: metabolite_notdetected
inhibition [4]: inactive
Drug metabolism [15]: metabolite_detected
Activity [5]: Active
inhibition [9]: inactive
Drug uptake [10]: 0.033 nmol/mg

CCNS(=O)(=O)c1ccc2[nH]c3cnccc3c2c1
inhibition [7]: inactive

Cc1c2[nH]c3cc(OCc4ccc(Cl)cc4)ccc3c2cc[n+]1Cc1ccc(Cl)cc1.[Br-]
Ki [11]: 0.98 µM
IC50 [1]: 1.43 µM
Activity [8]: Non-toxic
inhibition [2]: Active
inhibition [3]: Active
inhibition [4]: Active
Activity [5]: Active
inhibition at 1 µM [9]: 27%

N#CC(C#N)=NNc1cccc(Cl)c1
Activity [5]: Active

Cc1nccc2c3ccccc3n(Cc3ccc(Cl)cc3)c12
inhibition [7]: inactive

Cc1nccc2c3ccc(OCc4ccc(Cl)cc4)cc3n(Cc3ccc(Cl)cc3)c12
IC50 [1]: 2.08 µM
inhibition [2]: inactive
inhibition [3]: inactive
inhibition [4]: inactive
Activity [5]: inactive
Activity [13]: Active

Cc1c2[nH]c3ccccc3c2cc[n+]1CC1CC1
inhibition [6]: inactive

COc1ccc2c3ccnc(C)c3n(Cc3ccc(Cl)cc3)c2c1
inhibition [7]: inactive

Cc1c2[nH]c3ccccc3c2cc[n+]1Cc1ccc(Cl)cc1
inhibition [6]: inactive

O=S(=O)(Nc1ccc(Cl)cc1)c1ccc2[nH]c3cnccc3c2c1
inhibition [7]: inactive

Cc1nccc2c3ccccc3n(Cc3ccccc3)c12
inhibition [7]: inactive

O=S(=O)(NC1CCCC1)c1ccc2[nH]c3cnccc3c2c1
inhibition [7]: inactive

Cc1nccc2c3ccccc3n(C)c12
inhibition [7]: inactive

COc1ccc2c3ccnc(C)c3n(CC3CC3)c2c1
inhibition [7]: inactive

c1ccc2c(c1)[nH]c1cnccc12 [NORHARMANE]
IC50 [1]: 8.46 µM
inhibition [2]: inactive
Activity [5]: inactive
Activity [13]: Active

Cc1c2[nH]c3ccccc3c2cc[n+]1C
inhibition [7]: inactive
